Columns and labels:
DU-145 [1] = assay: Percent growth of prostate DU-145 cell line was determined at 10e-5 M concentration after 48 hr of exposing; format: functional, Homo sapiens
[2] = Percent growth of melanoma LOX IMV1 cell line was determined at 10e-8 M concentration after 48 hr of exposing; format: functional, Homo sapiens
Method in brief: (§1)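 NCI sulforhodamine B screen. Cells seeded by growth rate, 24 h drug-free, then 48 h exposure to 10^-8, 10^-6 or 10^-5 M. Protein-stain optical density expressed as percent growth relative to untreated control (100%); negative values indicate cell kill.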

[3] = Cytotoxicity against human MKN45 cancer cell line was determined after 1 hr; format: cell-based; conditions: Cancer cell lines
Method in brief: (§2)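 MTT colorimetric assay. Cells seeded by growth characteristics and preincubated 24 h, then exposed to drug for 1 h or 144 h at 37 °C, 5% CO2. H460M, MKN45 and PC-3 were grown in RPMI 1640 with 10% FCS. HCT116 was grown in D-MEM with 10% FBS and 2 mM glutamine.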

OVCAR-4 [4] = assay: Percent growth of ovarian OVCAR-4 cell line was determined at 10e-8 M concentration after 48 hr of exposing; format: functional, Homo sapiens; method in brief: as §1
OVCAR-4 [5] = assay: Percent growth of ovarian OVCAR-4 cell line was determined at 10e-5 M concentration after 48 hr of exposing; format: functional, Homo sapiens; method in brief: as §1
[6] = Cytotoxicity against human H460M cancer cell line was determined after 144 hr; format: functional, cell-based; conditions: Cancer cell lines; method in brief: as §2
OVCAR-4 [7] = assay: Percent growth of ovarian OVCAR-4 cell line was determined at 10e-6 M concentration after 48 hr of exposing; format: functional, Homo sapiens; method in brief: as §1
[8] = Percent growth of melanoma LOX IMV1 cell line was determined at 10e-5 M concentration after 48 hr of exposing; format: functional, Homo sapiens; method in brief: as §1
SNB-19 [9] = assay: Percent growth of CNS SNB-19 cell line was determined at 10e-8 M concentration after 48 hr of exposing; format: functional, Homo sapiens; method in brief: as §1
786-0 [10] = assay: Percent growth of renal 786-O cell line was determined at 10e-6 M concentration after 48 h of exposing; format: functional, Homo sapiens; method in brief: as §1
[11] = Cytotoxicity against human HCT116 cancer cell line was determined after 1 hr; format: cell-based; conditions: HCT-116, 1 h; method in brief: as §2
HCT-116 = assay: Cytotoxicity against human HCT116 cancer cell line was determined after 144 hr; format: functional, cell-based; conditions: HCT-116, 144 h; method in brief: as §2
SNB-19 [12] = assay: Percent growth of CNS SNB-19 cell line was determined at 10e-5 M concentration after 48 hr of exposing; format: functional, Homo sapiens; method in brief: as §1
NCI-H460 [13] = assay: Percent growth of lung NCI-H460 cell line was determined at 10e-8 M concentration after 48 hr of exposing; format: functional, Homo sapiens; method in brief: as §1
786-0 [14] = assay: Percent growth of renal 786-O cell line was determined at 10e-5 M concentration after 48 hr of exposing; format: functional, Homo sapiens; method in brief: as §1
MCF7 [15] = assay: Percent growth of breast MCF-7 cell line was determined at 10e-5 M concentration after 48 hr of exposing; format: functional, Homo sapiens
NCI-H460 [16] = assay: Percent growth of lung NCI-H460 cell line was determined at 10e-6 M concentration after 48 hr of exposing; format: functional, Homo sapiens; method in brief: as §1
SNB-19 [17] = assay: Percent growth of CNS SNB-19 cell line was determined at 10e-6 M concentration after 48 hr of exposing; format: functional, Homo sapiens; method in brief: as §1
[18] = Cytotoxicity against doxorubicin resistant LoVo cell line was determined against 1 hour; format: cell-based; conditions: Homo sapiens
Method in brief: (§3)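 MTT assay on doxorubicin-sensitive LoVo and resistant LoVo/Dx cells, 24 h preincubation, then 1 h or 144 h drug exposure at 37 °C, 5% CO2. IC50 in nM. Resistance index is IC50 on LoVo/Dx divided by IC50 on LoVo.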

MOLT-4 [19] = assay: Percent growth of leukemia MOLT-4 cell line was determined at 10e-8 M concentration after 48 hr of exposing; format: functional, Homo sapiens; method in brief: as §1
MCF7 [20] = assay: Percent growth of breast MCF-7 cell line was determined at 10e-6 M concentration after 48 h of exposing; format: functional, Homo sapiens
LoVo [21] = assay: Cytotoxicity against human LoVo cancer cell line was determined after 144 hr; format: functional, cell-based; method in brief: as §3
HT-29 = assay: Cytotoxicity is determined as the concentration required to inhibit the growth of human colon adenocarcinoma (HT-29) cell line; format: functional, cell-based
MOLT-4 [22] = assay: Percent growth of leukemia MOLT-4 cell line was determined at 10e-6 M concentration after 48 h of exposing; format: functional, Homo sapiens; method in brief: as §1
[23] = Cytotoxicity against human LoVo cancer cell line was determined after 1 hr; format: cell-based; method in brief: as §3
786-0 [24] = assay: Percent growth of renal 786-O cell line was determined at 10e-8 M concentration after 48 h of exposing; format: functional, Homo sapiens; method in brief: as §1
SW-620 [25] = assay: Percent growth of colon SW-620 cell line was determined at 10e-8 M concentration after 48 hr of exposing; format: functional, Homo sapiens; method in brief: as §1
MKN-45 = assay: Cytotoxicity against human MKN45 cancer cell line was determined after 144 hr; format: functional, cell-based; conditions: MKN-45, 144 h; method in brief: as §2
[26] = Cytotoxicity against human PC3 cancer cell line was determined after 1 hr; format: cell-based; conditions: Cancer cell lines; method in brief: as §2
[27] = Cytotoxicity against human H460M cancer cell line was determined after 1 hr; format: cell-based; conditions: Cancer cell lines; method in brief: as §2
SW-620 [28] = assay: Percent growth of colon SW-620 cell line was determined at 10e-5 M concentration after 48 hr of exposing; format: functional, Homo sapiens; method in brief: as §1
PC-3 = assay: Cytotoxicity against human PC3 cancer cell line was determined after 144 hr; format: functional, cell-based; conditions: PC-3, 144 h; method in brief: as §2
[29] = Percent growth of melanoma LOX IMV1 cell line was determined at 10e-6 M concentration after 48 hr of exposing; format: functional, Homo sapiens; method in brief: as §1
SW-620 [30] = assay: Percent growth of colon SW-620 cell line was determined at 10e-6 M concentration after 48 hr of exposing; format: functional, Homo sapiens; method in brief: as §1
LoVo [31] = assay: Ratio of IC50 against sensitive LoVo cell line and that of doxorubicin resistance LoVo cell line was determined after 1 hr exposure; format: functional, Homo sapiens
MOLT-4 [32] = assay: Percent growth of leukemia MOLT-4 cell line was determined at 10e-5 M concentration after 48 hr of exposing; format: functional, Homo sapiens; method in brief: as §1
LoVo [33] = assay: Cytotoxicity against doxorubicin resistant LoVo cell line was determined against 144 hrs; format: functional, cell-based; conditions: Homo sapiens; method in brief: as §3
MCF7 [34] = assay: Percent growth of breast MCF-7 cell line was determined at 10e-8 M concentration after 48 hr of exposing; format: functional, Homo sapiens
NCI-H460 [35] = assay: Percent growth of lung NCI-H460 cell line was determined at 10e-5 M concentration after 48 hr of exposing; format: functional, Homo sapiens; method in brief: as §1
DU-145 [36] = assay: Percent growth of prostate DU-145 cell line was determined at 10e-6 M concentration after 48 hr of exposing; format: functional, Homo sapiens
DU-145 [37] = assay: Percent growth of prostate DU-145 cell line was determined at 10e-8 M concentration after 48 h of exposing; format: functional, Homo sapiens
Nucleic Acid = assay: Binding site preference is determined as the ratio of Poly (dA-dT)2 to Poly (dG-dC)2; format: nucleic-acid assay
Method in brief: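 Ethidium displacement fluorometry at pH 7.0 (10 mM Na2HPO4, 10 mM NaH2PO4, 1 mM EDTA) with 1.26 μM ethidium bromide and 1 μM [poly(dA-dT)]2 or [poly(dG-dC)]2, 20 °C. Ex 546 nm, em 595 nm, drug added serially from a DMSO stock. Preference taken from the [AT]/[GC] ratio of C50 values, counted significant only below 0.7 or above 1.3.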

- Binding site preference (Nucleic Acid): 5.5
SMILES: COc1ccc2c(c1)-c1nn(CCN(C)C)c3ccc(C(=O)NCCCN(C)CCCNC(=O)c4ccc5c6c(c7cc(OC)ccc7nc46)NN5CCN(C)C)c(c13)N2
- Growth (DU-145 [1]): -21%
- Growth [2]: 46%
- IC50 [3]: 51 nM
- Growth (OVCAR-4 [4]): 71%
- Growth (OVCAR-4 [5]): -54%
- IC50 [6]: 4.3 nM
- Growth (OVCAR-4 [7]): -5%
- Growth [8]: -80%
- Growth (SNB-19 [9]): 47%
- Growth (786-0 [10]): 11%
- IC50 [11]: 120 nM
- IC50 (HCT-116): 43 nM
- Growth (SNB-19 [12]): -37%
- Growth (NCI-H460 [13]): 23%
- Growth (786-0 [14]): -33%
- Growth (MCF7 [15]): -18%
- Growth (NCI-H460 [16]): 3%
- Growth (SNB-19 [17]): 0%
- IC50 [18]: 3100 nM
- Growth (MOLT-4 [19]): 19%
- Growth (MCF7 [20]): 7%
- IC50 (LoVo [21]): 5.1 nM
- IC50 (HT-29): 3 nM
- Growth (MOLT-4 [22]): -28%
- IC50 [23]: 53 nM
- Growth (786-0 [24]): 53%
- Growth (SW-620 [25]): 44%
- IC50 (MKN-45): 13 nM
- IC50 [26]: > 100 nM
- IC50 [27]: 26 nM
- Growth (SW-620 [28]): -39%
- IC50 (PC-3): 39 nM
- Growth [29]: 3%
- Growth (SW-620 [30]): 3%
- Resistance index (LoVo [31]): 58
- Growth (MOLT-4 [32]): -28%
- IC50 (LoVo [33]): 290 nM
- Growth (MCF7 [34]): 66%
- Growth (NCI-H460 [35]): -58%
- Growth (DU-145 [36]): -8%
- Growth (DU-145 [37]): 70%

— ChEMBL document CHEMBL1138784, “Rational design, synthesis, and biological evaluation of bis(pyrimido[5,6,1-de]acridines) and bis(pyrazolo[3,4,5-kl]acridine-5-carboxamides) as new anticancer agents” (J Med Chem, 2004)
